Source: ChEMBL document CHEMBL1140049, “Bioisosteric replacement of the pyrazole 5-aryl moiety of N-(piperidin-1-yl)-5-(4-chlorophenyl)-1-(2,4-dichlorophenyl)-4-methyl-1H-pyrazole-3-carboxamide (SR141716A). A novel series of alkynylthiophenes as potent and selective cannabinoid-1 receptor antagonists” (J Med Chem, 2008)
The source made the active and inactive calls. The calls are words filed in the database; no cut-off is given here.

What was measured:
Cannabinoid receptor 2 = Cannabinoid receptor 2 (Homo sapiens, UniProt P34972); test: Displacement of [3H]CP-55940 from human CB2 receptor expressed in HEK293 cells; type: cell-based
Cannabinoid receptor 2, sequence (P34972 whole entry): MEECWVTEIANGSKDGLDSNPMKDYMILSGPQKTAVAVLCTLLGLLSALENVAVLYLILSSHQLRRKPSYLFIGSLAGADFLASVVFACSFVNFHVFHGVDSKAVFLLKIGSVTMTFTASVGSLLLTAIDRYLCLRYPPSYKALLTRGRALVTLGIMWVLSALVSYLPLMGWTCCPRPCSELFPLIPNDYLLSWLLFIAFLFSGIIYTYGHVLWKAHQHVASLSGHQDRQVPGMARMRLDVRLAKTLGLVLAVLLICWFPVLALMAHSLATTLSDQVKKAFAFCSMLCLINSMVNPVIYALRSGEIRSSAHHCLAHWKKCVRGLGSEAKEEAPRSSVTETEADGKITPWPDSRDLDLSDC

HEK293 = test: Selectivity ratio of IC50 for human CB2 receptor to human CB1 receptor expressed in HEK293 cells; type: cell-based
Cannabinoid receptor 1 [1] = target: T1, Cannabinoid receptor 1 (Homo sapiens, UniProt P21554); test: biochemical; type: cell-based, HEK293
T1 sequence (P21554 whole entry): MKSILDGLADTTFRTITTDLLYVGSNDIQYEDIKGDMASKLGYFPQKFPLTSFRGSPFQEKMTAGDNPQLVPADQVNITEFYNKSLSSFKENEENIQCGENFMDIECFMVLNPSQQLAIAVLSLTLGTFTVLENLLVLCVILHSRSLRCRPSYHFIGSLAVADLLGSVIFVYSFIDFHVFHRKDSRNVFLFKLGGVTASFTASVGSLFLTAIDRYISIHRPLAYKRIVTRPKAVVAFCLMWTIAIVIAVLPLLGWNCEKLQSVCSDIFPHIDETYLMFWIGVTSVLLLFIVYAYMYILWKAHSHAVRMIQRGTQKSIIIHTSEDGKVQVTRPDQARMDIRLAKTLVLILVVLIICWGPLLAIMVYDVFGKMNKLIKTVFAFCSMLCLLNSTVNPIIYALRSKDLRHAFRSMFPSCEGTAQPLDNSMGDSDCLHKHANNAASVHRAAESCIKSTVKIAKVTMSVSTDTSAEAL

Cannabinoid receptor 1 [2] = target: T1, Cannabinoid receptor 1; test: Agonist activity at human CB1 receptor expressed in HEK293 cells assessed as increase in [35S]gammaGTP binding relative to control; type: cell-based
Cannabinoid receptor 1 [3] = target: T1, Cannabinoid receptor 1; test: Antagonist activity at human CB1 receptor expressed in HEK293 cells assessed as inhibition of Eu-GTP binding; type: cell-based
Cannabinoid receptor 1 [4] = target: T1, Cannabinoid receptor 1; test: Antagonist activity at human CB1 receptor expressed in HEK293 cells assessed as effect on [35S]gammaGTP binding relative to control; type: cell-based
Cannabinoid receptor 1 [5] = target: T1, Cannabinoid receptor 1; test: Displacement of [3H]SR141716A from human CB1 receptor expressed in HEK293 cells; type: cell-based
Rattus norvegicus = test: Suppression of appetite in orally dosed spontaneously feeding Wistar rat model; type: functional, organism-based
In short: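 Male Wistar rats (210-270 g), singly housed on 12 h reversed light cycle over a week; single oral gavage of 3, 10 or 20 mg/kg or vehicle (20% DMSO/10% Tween-80/70% H2O) before lights off, chow supplied at 11 a.m.; food intake at 1, 2, 3, 6 h as cal per g body weight; n = 4-6.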

Mus musculus [6] = test: Suppression of appetite in orally dosed DIO C57BL/6 mouse model; type: functional, organism-based
Mus musculus [7] = test: Decrease in body weight in DIO C57BL/6 mouse model at 20 mg/kg, po qd for 21 days; type: functional, organism-based; design: dose 20 mg/kg
Mus musculus [8] = test: Decrease in body weight in DIO C57BL/6 mouse model at 10 mg/kg, po qd for 21 days

IC50 (Cannabinoid receptor 2) [nM] | IC50 (Cannabinoid receptor 1 [1]) [nM] | Activity (Cannabinoid receptor 1 [2]) | EC50 (Cannabinoid receptor 1 [3]) [nM] | Activity (Cannabinoid receptor 1 [4]) | IC50 (Cannabinoid receptor 1 [5]) [nM] | Compound | Ratio IC50 (HEK293) | Activity (Rattus norvegicus) | Activity (Mus musculus [6]) | Activity (Mus musculus [7]) | Activity (Mus musculus [8])
1580 | 7.3 | Active | 442 |  |  | Cc1c(C(=O)NN2CCCCC2)nn(-c2ccc(Cl)cc2Cl)c1-c1ccc(C#CC2CCCCC2)s1 | 216 |  |  |  | 
4330 | 65.4 |  | 51.4 | Active |  | CCC#Cc1ccc(-c2c(C)c(C(=O)NN3CCCCC3)nn2-c2ccc(Cl)cc2Cl)s1 | 66 |  |  |  | 
921 | 28.3 |  | 35.5 | Active |  | CCC#Cc1ccc(-c2c(C)c(C(=O)NN3CC4CCCC4C3)nn2-c2ccc(Cl)cc2Cl)s1 (stereo not given) | 33 |  |  |  | 
986 | 12.7 |  | 25.5 |  |  | CCOCC#Cc1ccc(-c2c(C)c(C(=O)NN3CCCCC3)nn2-c2ccc(Cl)cc2Cl)s1 | 78 |  |  |  | 
2160 | 159 |  | 134 |  |  | Cc1c(C(=O)NN2CCCCCC2)nn(-c2ccc(Cl)cc2Cl)c1-c1ccc(Cl)s1 | 14 |  |  |  | 
785 | 7.9 |  | 19.2 | Active |  | CCCC#Cc1ccc(-c2c(C)c(C(=O)NN3CC4CCCC4C3)nn2-c2ccc(Cl)cc2Cl)s1 (stereo not given) | 99 |  |  |  | 
1270 | 124 |  | 349 |  |  | Cc1c(C(=O)NN2CCCCC2)nn(-c2ccc(Cl)cc2Cl)c1-c1ccc(C#CCN(C)C)s1 | 10 |  |  |  | 
2740 | 65.3 |  | 143 |  |  | COCC#Cc1ccc(-c2c(C)c(C(=O)NN3CCCCC3)nn2-c2ccc(Cl)cc2Cl)s1 | 42 |  |  |  | 
705 | 40.7 |  | 64.9 |  |  | Cc1c(C(=O)NN2CCCCCC2)nn(-c2ccc(Cl)cc2Cl)c1-c1ccc(Br)s1 | 17 |  |  |  | 
1060 | 24.2 |  | 36.4 | Active |  | CCC#Cc1ccc(-c2c(C)c(C(=O)NN3CCCCCC3)nn2-c2ccc(Cl)cc2Cl)s1 | 44 |  |  |  | 
1730 | 7.8 | Active | 294 |  |  | Cc1c(C(=O)NN2CC3CCCC3C2)nn(-c2ccc(Cl)cc2Cl)c1-c1ccc(C#CC2CCCCC2)s1 (stereo not given) | 221 |  |  |  | 
902 | 10.5 | Active | 99.3 |  |  | Cc1c(C(=O)NN2CC3CCCC3C2)nn(-c2ccc(Cl)cc2Cl)c1-c1ccc(C#CC2CCCC2)s1 (stereo not given) | 86 |  |  |  | 
920 | 6.1 |  | 13.8 |  | 1.2 | CCCC#Cc1ccc(-c2c(CC)c(C(=O)NN3CCCCC3)nn2-c2ccc(Cl)cc2Cl)s1 | 151 | Dose-dependent effect | Dose-dependent effect | Active | 
564 | 1.7 | Active | 4.8 |  |  | CCCCC#Cc1ccc(-c2c(C)c(C(=O)NN3CCCCCC3)nn2-c2ccc(Cl)cc2Cl)s1 | 332 |  |  |  | 
895 | 35.8 |  | 68.2 |  |  | Cc1c(C(=O)NN2CCCCC2)nn(-c2ccc(Cl)cc2Cl)c1-c1ccc(Br)s1 | 25 |  |  |  | 
1210 | 5.1 |  | 23 |  |  | CCc1c(C(=O)NN2CCCCC2)nn(-c2ccc(Cl)cc2Cl)c1-c1ccc(C#CCC(C)C)s1 | 236 |  |  |  | 
688 | 4.9 | Active | 14.6 |  | 1.2 | Cc1c(C(=O)NN2CCCCCC2)nn(-c2ccc(Cl)cc2Cl)c1-c1ccc(C#CCC(C)C)s1 | 139 |  |  |  | 

IC50 (Cannabinoid receptor 2) [nM] | IC50 (Cannabinoid receptor 1 [1]) [nM] | Activity (Cannabinoid receptor 1 [2]) | EC50 (Cannabinoid receptor 1 [3]) [nM] | Activity (Cannabinoid receptor 1 [4]) | IC50 (Cannabinoid receptor 1 [5]) [nM] | Compound | Ratio IC50 (HEK293) | Activity (Rattus norvegicus) | Activity (Mus musculus [6]) | Activity (Mus musculus [7]) | Activity (Mus musculus [8])
 |  |  |  |  |  | Cc1c(C(=O)NN2CCCCC2)nn(-c2ccc(Cl)cc2Cl)c1-c1ccc(Cl)cc1 |  |  |  |  | Active
1500 | 7 |  | 14.1 | Active | 1.2 | CCCC#Cc1ccc(-c2c(C)c(C(=O)NN3CCCCCC3)nn2-c2ccc(Cl)cc2Cl)s1 | 214 |  |  |  | 
2210 | 13.9 |  | 28.7 | Active | 1.2 | CCCC#Cc1ccc(-c2c(C)c(C(=O)NN3CCCCC3)nn2-c2ccc(Cl)cc2Cl)s1 | 159 |  |  |  | 
386 | 2.3 | Active | 12.1 |  | 1.2 | Cc1c(C(=O)NN2CCCCC2)nn(-c2ccc(Cl)cc2Cl)c1-c1ccc(C#CCC(C)C)s1 | 168 |  |  |  | 
1160 | 21.7 | Active | 158 |  |  | Cc1c(C(=O)NN2CC3CCCC3C2)nn(-c2ccc(Cl)cc2Cl)c1-c1ccc(C#CC(C)(C)C)s1 (stereo not given) | 53 |  |  |  | 
6350 | 57.9 |  | 75.9 |  |  | CCCCCc1ccc(-c2c(C)c(C(=O)NN3CCCCC3)nn2-c2ccc(Cl)cc2Cl)s1 | 109 |  |  |  | 
4230 | 60.4 |  | 72.9 | Active |  | Cc1c(C(=O)NN2CCCCC2)nn(-c2ccc(Cl)cc2Cl)c1-c1ccc(C#CC2CC2)s1 | 70 |  |  |  | 
5720 | 21 |  | 105 | Active |  | Cc1c(C(=O)NN2CC3CCCC3C2)nn(-c2ccc(Cl)cc2Cl)c1-c1ccc(C#CC2CC2)s1 (stereo not given) | 272 |  |  |  | 
1810 | 7.1 | Active | 24.5 |  |  | Cc1c(C(=O)NN2CCCCC2)nn(-c2ccc(Cl)cc2Cl)c1-c1ccc(C#CC2CCCC2)s1 | 255 |  |  |  | 
3660 | 20.6 |  | 48 |  |  | CCCCCc1ccc(-c2c(C)c(C(=O)NN3CC4CCCC4C3)nn2-c2ccc(Cl)cc2Cl)s1 (stereo not given) | 178 |  |  |  | 
1900 | 32.7 | Active | 28.9 |  |  | Cc1c(C(=O)NN2CCCCC2)nn(-c2ccc(Cl)cc2Cl)c1-c1ccc(C#CC(C)(C)C)s1 | 59 |  |  |  | 
158 | 1.3 | Active | 5.7 |  |  | CCCCC#Cc1ccc(-c2c(C)c(C(=O)NN3CC4CCCC4C3)nn2-c2ccc(Cl)cc2Cl)s1 (stereo not given) | 122 |  |  |  | 
1750 | 6.1 | Active | 20.4 |  |  | Cc1c(C(=O)NN2CCCCC2)nn(-c2ccc(Cl)cc2Cl)c1-c1ccc(C#CCCc2ccccc2)s1 | 285 |  |  |  | 
5410 | 27.5 |  | 71.4 |  |  | CCC/C=C/c1ccc(-c2c(C)c(C(=O)NN3CC4CCCC4C3)nn2-c2ccc(Cl)cc2Cl)s1 (stereo not given) | 197 |  |  |  | 
1290 | 50.2 |  | 147 |  |  | Cc1c(C(=O)NN2CCCCC2)nn(-c2ccc(Cl)cc2Cl)c1-c1ccc(Cl)s1 | 26 |  |  |  | 
7180 | 82.4 |  | 390 |  |  | Cc1c(C(=O)NN2CCCCC2)nn(-c2ccc(Cl)cc2Cl)c1-c1ccc(C#CCNC(C)C)s1 | 87 |  |  |  | 
1760 | 23.2 | Active | 57.4 |  |  | Cc1c(C(=O)NN2CCCCC2)nn(-c2ccc(Cl)cc2Cl)c1-c1ccc(C#CCOC(C)C)s1 | 76 |  |  |  | 

Compound | IC50 (Cannabinoid receptor 2) [nM] | IC50 (Cannabinoid receptor 1 [1]) [nM] | Activity (Cannabinoid receptor 1 [2]) | EC50 (Cannabinoid receptor 1 [3]) [nM] | Activity (Cannabinoid receptor 1 [4]) | IC50 (Cannabinoid receptor 1 [5]) [nM] | Ratio IC50 (HEK293) | Activity (Rattus norvegicus) | Activity (Mus musculus [6]) | Activity (Mus musculus [7]) | Activity (Mus musculus [8])
Cc1c(C(=O)NN2CCCCC2)nn(-c2ccc(Cl)cc2Cl)c1-c1ccc(C#CCOc2ccccc2)s1 | 7030 | 43 |  | 18.7 | Active |  | 164 |  |  |  | 
CCCCC#Cc1ccc(-c2c(C)c(C(=O)NCCCC)nn2-c2ccc(Cl)cc2Cl)s1 | 638 | 3 | Active | 29.8 |  |  | 213 |  |  |  | 
CCCC#Cc1ccc(-c2c(CC)c(C(=O)NN3CCCCCC3)nn2-c2ccc(Cl)cc2Cl)s1 | 310 | 8.9 |  | 16.5 |  | 1.2 | 34 |  |  |  | 
CCCCC#Cc1ccc(-c2c(C)c(C(=O)NC3CCCCC3)nn2-c2ccc(Cl)cc2Cl)s1 | 278 | 2.1 | Active | 43.9 |  |  | 133 |  |  |  | 
CCCCC#Cc1ccc(-c2c(C)c(C(=O)NCCCCCC)nn2-c2ccc(Cl)cc2Cl)s1 | 261 | 2.6 | Active | 74 |  |  | 100 |  |  |  | 
CCCCC#Cc1ccc(-c2c(C)c(C(=O)NN3CCCCC3)nn2-c2ccc(Cl)cc2Cl)s1 | 311 | 1.4 | Active | 7.9 |  |  | 222 |  |  |  | 
CCC/C=C/c1ccc(-c2c(C)c(C(=O)NN3CCCCC3)nn2-c2ccc(Cl)cc2Cl)s1 | 3840 | 21.6 |  | 146 |  |  | 178 |  |  |  | 
